# Source: ChEMBL document CHEMBL1811814, “Synthesis and evaluation of indole, pyrazole, chromone and pyrimidine based conjugates for tumor growth inhibitory activities--development of highly efficacious cytotoxic agents” (Eur J Med Chem, 2010)
# Columns and labels:
# Assay type in all cases: functional
# Set-up in all cases: scale not given: the % may be the effect or the level left
# [1] = system: TK-10; assay: Growth inhibition of human TK10 cells assessed tumor cell growth at 10^-5 M
# Procedure, shortened: (§1)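 Single-dose screen at 10^-5 M across the 60 human tumor cell line panel, run to NCI standards. The value is the percent growth of each cell line in the presence of compound. Compounds active at this dose moved on to five-concentration testing (10^-4 to 10^-8 M).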
# [2] = system: CAKI-1; assay: Growth inhibition of human Caki1 cells assessed tumor cell growth at 10^-5 M
# Procedure, shortened: (§2)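 NCI 60-human-tumor-cell-line panel screen. Each compound was tested at a single concentration of 10^-5 M, and percent growth of tumor cells was recorded for each cell line. Growth inhibition was expressed from these percent-growth values.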
# [3] = system: HCC 2998; assay: Growth inhibition of human HCC2998 cells assessed tumor cell growth at 10^-5 M; procedure, shortened: as §2
# [4] = system: DU-145; assay: Growth inhibition of human DU145 cells assessed tumor cell growth at 10^-5 M; procedure, shortened: as §2
# [5] = Growth inhibition of human […] cells assessed tumor cell growth at 10^-5 M; procedure, shortened: as §2
# [6] = system: HT-29; assay: Growth inhibition of human HT-29 cells assessed tumor cell growth at 10^-5 M; procedure, shortened: as §2
# [7] = system: MOLT-4; assay: Growth inhibition of human MOLT4 cells assessed tumor cell growth at 10^-5 M; procedure, shortened: as §2
# [8] = system: U-251; assay: Growth inhibition of human U251 cells assessed tumor cell growth at 10^-5 M; procedure, shortened: as §1
# [9] = system: SF-295; assay: Growth inhibition of human SF295 cells assessed tumor cell growth at 10^-5 M; procedure, shortened: as §2
# [10] = system: OVCAR-3; assay: Growth inhibition of human OVCAR3 cells assessed tumor cell growth at 10^-5 M; procedure, shortened: as §2
# [11] = system: PC-3; assay: Growth inhibition of human PC3 cells assessed tumor cell growth at 10^-5 M; procedure, shortened: as §2
# [12] = system: K562; assay: Growth inhibition of human K562 cells assessed tumor cell growth at 10^-5 M; procedure, shortened: as §2
# [13] = system: A549; assay: Growth inhibition of human A549 cells assessed tumor cell growth at 10^-5 M; procedure, shortened: as §2
# [14] = system: M14; assay: Growth inhibition of human M14 cells assessed tumor cell growth at 10^-5 M; procedure, shortened: as §2
# [15] = system: OVCAR-8; assay: Growth inhibition of human OVCAR8 cells assessed tumor cell growth at 10^-5 M; procedure, shortened: as §2
# [16] = system: OVCAR-5; assay: Growth inhibition of human OVCAR5 cells assessed tumor cell growth at 10^-5 M; procedure, shortened: as §2
# [17] = system: HCT-116; assay: Growth inhibition of human HCT116 cells assessed tumor cell growth at 10^-5 M; procedure, shortened: as §2
# [18] = system: NCI-H226; assay: Growth inhibition of human NCI-H226 cells assessed tumor cell growth at 10^-5 M; procedure, shortened: as §2
# [19] = system: NCI-H460; assay: Growth inhibition of human NCI-H460 cells assessed tumor cell growth at 10^-5 M; procedure, shortened: as §2
# [20] = system: OVCAR-4; assay: Growth inhibition of human OVCAR4 cells assessed tumor cell growth at 10^-5 M; procedure, shortened: as §2
# [21] = system: SW-620; assay: Growth inhibition of human SW620 cells assessed tumor cell growth at 10^-5 M; procedure, shortened: as §1
# [22] = system: SK-MEL-5; assay: Growth inhibition of human SK-MEL-5 cells assessed tumor cell growth at 10^-5 M; procedure, shortened: as §2
# [23] = system: NCI-H522; assay: Growth inhibition of human NCI-H522 cells assessed tumor cell growth at 10^-5 M; procedure, shortened: as §2
# [24] = Growth inhibition of human Hs 578T cells assessed tumor cell growth at 10^-5 M; procedure, shortened: as §2
# [25] = system: UO-31; assay: Growth inhibition of human UO31 cells assessed tumor cell growth at 10^-5 M; procedure, shortened: as §1
# [26] = system: SF-268; assay: Growth inhibition of human SF268 cells assessed tumor cell growth at 10^-5 M; procedure, shortened: as §2
# [27] = system: LOX IMVI; assay: Growth inhibition of human LOXIMVI cells assessed tumor cell growth at 10^-5 M; procedure, shortened: as §2
# [28] = system: A498; assay: Growth inhibition of human A498 cells assessed tumor cell growth at 10^-5 M; procedure, shortened: as §2
# [29] = system: HCT-15; assay: Growth inhibition of human HCT15 cells assessed tumor cell growth at 10^-5 M; procedure, shortened: as §2
smiles,measurement,setting,value
Cc1ccc(S(=O)(=O)n2cc(/C=C3\C(=O)Nc4ccccc43)c3ccccc32)cc1,Activity,[1],117.8%
same,Activity,[2],53.7%
same,Activity,[3],98.6%
same,Activity,[4],101.5%
same,Activity,[5],80.7%
same,Activity,[6],104.5%
same,Activity,[7],95.7%
same,Activity,[8],86.4%
same,Activity,[9],97.1%
same,Activity,[10],83.7%
same,Activity,[11],92.8%
same,Activity,[12],85%
same,Activity,[13],88.2%
same,Activity,[14],96%
same,Activity,[15],91.2%
same,Activity,[16],87.3%
same,Activity,[17],92.5%
same,Activity,[18],86.3%
same,Activity,[19],97.3%
same,Activity,[20],70.1%
same,Activity,[21],103%
same,Activity,[22],84.9%
same,Activity,[23],111.2%
same,Activity,[24],92.2%
same,Activity,[25],60.9%
same,Activity,[26],88.4%
same,Activity,[27],82.7%
same,Activity,[28],102%
same,Activity,[29],79.5%
